Published values gathered from unrelated publications.
Compare with care: the assays were run in different laboratories.
CDK2 with cyclin E1: Cyclin-dependent kinase 2, with cyclin E1 (CDK2, Homo sapiens, UniProt P24941)
SCN5A: Sodium channel protein type 5 subunit alpha (SCN5A, Homo sapiens, UniProt Q14524)
Genome polyprotein protease: Genome polyprotein, protease (ZIKV, UniProt A0A024B7W1)

SMILES	target	assay	setting	IC50 [µM]
COc1c(-c2ccc3c(c2)OCO3)oc2c(ccc3occc32)c1=O	CDK2 with cyclin E1	enzyme activity, inhibitor, ADP detection		> 100
N=C1CCCN1Cc1[nH]c(=O)[nH]c(=O)c1Br	Thymidine phosphorylase (Homo sapiens, UniProt P19971)	enzyme activity, inhibitor		0.0027
C[C@H]1COCCN1c1nc(NCc2cccnc2C(F)(F)F)c2cccnc2n1	SCN5A	ion current, inhibitor		> 33
CCCCCCCCCCCCCCCCOC[C@H](COP(=O)([O-])OCC[N+](C)(C)C)OC(C)=O	Platelet-activating factor receptor (PTAFR, Homo sapiens, UniProt P25105)	ligand displacement, radioligand		0.00025
CC(=O)c1cc(O)c2ccccc2c1O	Genome polyprotein, methyltransferase (ZIKV, UniProt A0A024B7W1)	enzyme activity, inhibitor, TR-FRET		12.9
COc1ncccc1NS(=O)(=O)c1ccc(S(=O)(=O)F)c2c1CCNC2	RALB (Homo sapiens, UniProt P11234, Y82F)	cell-free assay, inhibitor, fluorescence		> 100
C[C@H](N)Cn1ncc2ccc3c(c21)CCCO3	5-hydroxytryptamine receptor 6 (HTR6, Homo sapiens, UniProt P50406)	ligand displacement, radioligand		19.6
O=c1c2ccccc2[nH]c(=S)n1-c1ccccc1	Cathepsin B (CTSB, Homo sapiens, UniProt P07858)	enzyme activity, inhibitor		76.7
COc1cc(C(=O)N2CC[C@@H](O)[C@@H](N)C2)cc2nc(-c3cc4ccccc4n3CC3CC3)n(C)c12	SCN5A	ion current, inhibitor		39.8
O=c1c(O)c(-c2cc(O)c(O)c(O)c2)oc2cc(O)cc(O)c12	Genome polyprotein protease	enzyme activity, inhibitor, FRET	pH 7	22
CC(C)C[C@H]1C(=O)N2CCC[C@H]2[C@]2(O)O[C@](NC(=O)[C@@H]3C=C4c5cccc6[nH]c(Br)c(c56)C[C@H]4N(C)C3)(C(C)C)C(=O)N12	5-hydroxytryptamine receptor 7 (HTR7, Homo sapiens, UniProt P34969)	cAMP, antagonist		0.08
CCCCCCCCCCCCCC(=O)O[C@@H]1[C@@H](C)[C@@]2(O)[C@@H](C=C(CO)C[C@]3(O)C(=O)C(C)=C[C@@H]23)[C@@H]2C(C)(C)[C@]12OC(C)=O	Proteinase-activated receptor 1 (F2R, Homo sapiens, UniProt P25116)	calcium signal, antagonist		0.00747
COc1c(-c2ccccc2)oc2c(ccc3occc32)c1=O	CDK2 with cyclin E1	enzyme activity, inhibitor, ADP detection		> 10
COc1cc2oc(-c3ccc(O)c(O)c3)cc(=O)c2c(O)c1O	Genome polyprotein protease	enzyme activity, inhibitor	pH 8.5	5
